Experimental data taken from ChEMBL document CHEMBL3822413, “Design, synthesis, and evaluation of water-soluble morpholino-decorated paclitaxel prodrugs with remarkably decreased toxicity” (Bioorg Med Chem Lett, 2016).
In brackets after ≈: the same amount, converted by molar mass. Activity calls are given as the source filed them. The rule behind the calls is not given here.

Experiments:
CCRF S-180 [1] = test: Antitumor activity against mouse S180 cells allografted in mouse assessed as tumor weight at 25 mg/kg, iv administered 4 time a day post 24 hrs of tumor implantation measured after 10 days (reference value: 7.35g); format: functional
[2] = Aqueous solubility of the compound; format: physicochemical
[3] = Ratio of aqueous solubility of compound to aqueous solubility of paclitaxel; format: physicochemical; settings: buffer
MCF7 [4] = test: Cytotoxicity against human MCF7 cells assessed as cell viability measured after 48 hrs by MTS assay; format: functional, cell-based; settings: MCF7, 48 h
How it was run: (§1)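 MCF-7 and HeLa cells seeded at 4×10^3 cells/well 24 h before treatment, then exposed to compounds for 48 h or 72 h. Viability measured by MTS assay and IC50 derived; top concentration tested 1 µM.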

MCF7 [5] = test: Cytotoxicity against human MCF7 cells assessed as cell viability measured after 72 hrs by MTS assay; format: functional, cell-based; settings: MCF7, 72 h; how it was run: as §1
HeLa [6] = test: Cytotoxicity against human HeLa cells assessed as cell viability measured after 48 hrs by MTS assay; format: functional, cell-based; how it was run: as §1
HeLa [7] = test: Cytotoxicity against human HeLa cells assessed as cell viability measured after 72 hrs by MTS assay; format: functional, cell-based; how it was run: as §1
Mus musculus [8] = test: Acute toxicity in mouse allografted with mouse S180 cells assessed as mouse survival at 90 mg/kg, iv administered 4 times per day post 24 hrs of tumor implantation; format: organism-based, CCRF S-180; settings: in vivo
CCRF S-180 [9] = test: Antitumor activity against mouse S180 cells allografted in mouse assessed as tumor growth inhibition at 25 mg/kg, iv administered 4 time a day post 24 hrs of tumor implantation measured after 10 days; format: functional; settings: CCRF S-180, iv, read-out: TGI
Mus musculus [10] = test: Toxicity in mouse allografted with mouse S180 cells assessed as change in body weight at 25 mg/kg, iv administered 4 time a day post 24 hrs of tumor implantation measured after 10 days (reference value: -2.8%); format: organism-based, CCRF S-180; settings: in vivo, 240 h
Mus musculus [11] = test: Toxicity in mouse allografted with mouse S180 cells assessed as mortality at 25 mg/kg, iv administered 4 time a day post 24 hrs of tumor implantation; format: organism-based, CCRF S-180; settings: in vivo
How it was run: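 S-180 cells were implanted subcutaneously in mice, 8 per group. Starting 24 h later, dosing was iv every other day for 4 doses, with dose expressed as paclitaxel-equivalent. Prodrug vehicle was 5% glucose. Paclitaxel was given in cremophor/ethanol (50%/50%) diluted 10-fold with 5% glucose. Vehicle controls received 5% glucose. Deaths were counted up to day 10.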

[12] = Metabolic stability in mouse plasma assessed as compound degradation at 37 degC measured after 10 hrs; format: ADME, cell-free; settings: read-out: Drug degradation
How it was run: (§2)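 Compound incubated in mouse plasma at 37 °C for up to 48 h. Remaining compound and released paclitaxel measured at intervals, expressed as detected concentration divided by total concentration. In a separate incubation, 10 mM dithiothreitol was added.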

Plasma = test: Metabolic stability in mouse plasma assessed as paclitaxel release at 37 degC in presence of dithiotheitol measured after 10 min; format: ADME, cell-free; how it was run: as §2
Mus musculus [13] = test: Acute toxicity in mouse allografted with mouse S180 cells at 60 mg/kg, iv administered 4 times per day post 24 hrs of tumor implantation measured after 24 hrs; format: organism-based, CCRF S-180; settings: in vivo
[14] = Toxicity in mouse; format: organism-based; settings: in vivo
[15] = Chemical stability of the compound assessed as paclitaxel release in presence of FBS measured after 4 hrs by HPLC analysis; format: physicochemical; settings: cattle
How it was run: (§3)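 Compound solution added to fetal bovine serum (400 µl into 3600 µl) and incubated at 37 °C. At set time points, 100 µl aliquots were quenched with 300 µl acetonitrile and centrifuged 5 min at 10,000 rpm. Supernatant analysed by HPLC for intact prodrug and released paclitaxel.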

MCF7 [16] = test: Cytotoxicity against human MCF7 cells at 1 uM by MTS assay; format: functional, cell-based; how it was run: as §1
HeLa [17] = test: Cytotoxicity against human HeLa cells at 1 uM by MTS assay; format: functional, cell-based; how it was run: as §1
[18] = Chemical stability of the compound assessed as compound degradation in presence of FBS measured after 4 hrs by HPLC analysis; format: physicochemical; settings: cattle; how it was run: as §3
[19] = Chemical stability of the compound assessed as paclitaxel release in presence of FBS measured after 5 hrs by HPLC analysis; format: physicochemical; settings: cattle; how it was run: as §3

| Structure (SMILES) | solubility [2] [µg/mL] | Ratio [3] | Drug metabolism [15] | Stability [18] | Drug metabolism [19] | Activity (CCRF S-180 [1]) [g] | IC50 (MCF7 [4]) [nM] | IC50 (MCF7 [5]) [nM] | IC50 (HeLa [6]) [nM] | IC50 (HeLa [7]) [nM] | Survival (Mus musculus [8]) [weeks] | inhibition in vivo at 25 mg/kg (CCRF S-180 [9]) [%] | Activity (Mus musculus [10]) [%] | Activity (Mus musculus [11]) | metabolised at 10 h [12] [%] | Drug metabolism (Plasma) | Activity (Mus musculus [13]) | MTD [14] [mg/kg] | Activity (MCF7 [16]) | Activity (HeLa [17]) |
| --- | --- | --- | --- | --- | --- | --- | --- | --- | --- | --- | --- | --- | --- | --- | --- | --- | --- | --- | --- | --- |
| CC(=O)O[C@H]1C(=O)[C@@]2(C)[C@H]([C@H](OC(=O)c3ccccc3)[C@]3(O)C[C@H](OC(=O)[C@H](OC(=O)OCCSSCC(=O)N[C@H](CC(=O)NCCN4CCOCC4)C(=O)NCCN4CCOCC4)[C@@H](NC(=O)c4ccccc4)c4ccccc4)C(C)=C1C3(C)C)[C@]1(OC(C)=O)CO[C@@H]1C[C@@H]2O | 5000 (≈ 3600 µM) | 20000 | – | – | – | 3.43 | 7.45 | 4.07 | 20.6 | 14 | 1 | 54 | -16.1 | Non-toxic | 100 | metabolite_detected | – | – | – | – |
| CC(=O)O[C@H]1C(=O)[C@@]2(C)[C@H]([C@H](OC(=O)c3ccccc3)[C@]3(O)C[C@H](OC(=O)[C@H](O)[C@@H](NC(=O)c4ccccc4)c4ccccc4)C(C)=C1C3(C)C)[C@]1(OC(C)=O)CO[C@@H]1C[C@@H]2O [PACLITAXEL] | – | – | – | – | – | 3.34 | 3.1 | 1.25 | 23.3 | 12.6 | – | 56 | -28.1 | – | – | – | Toxic | 30 | – | – |
| CC(=O)O[C@H]1C(=O)[C@@]2(C)[C@H]([C@H](OC(=O)c3ccccc3)[C@]3(O)C[C@H](OC(=O)[C@H](OC(=O)CCC(=O)NCCN4CCOCC4)[C@@H](NC(=O)c4ccccc4)c4ccccc4)C(C)=C1C3(C)C)[C@]1(OC(C)=O)CO[C@@H]1C[C@@H]2O | 500 (≈ 469 µM) | 2000 | – | – | metabolite_detected | – | 4.23 | 0.74 | 19.8 | 14.6 | – | – | – | – | – | – | – | – | – | – |

Second part, led by results:

| solubility [2] [µg/mL] | Ratio [3] | Drug metabolism [15] | Stability [18] | Drug metabolism [19] | Structure (SMILES) | Activity (CCRF S-180 [1]) [g] | IC50 (MCF7 [4]) [nM] | IC50 (MCF7 [5]) [nM] | IC50 (HeLa [6]) [nM] | IC50 (HeLa [7]) [nM] | Survival (Mus musculus [8]) [weeks] | inhibition in vivo at 25 mg/kg (CCRF S-180 [9]) [%] | Activity (Mus musculus [10]) [%] | Activity (Mus musculus [11]) | metabolised at 10 h [12] [%] | Drug metabolism (Plasma) | Activity (Mus musculus [13]) | MTD [14] [mg/kg] | Activity (MCF7 [16]) | Activity (HeLa [17]) |
| --- | --- | --- | --- | --- | --- | --- | --- | --- | --- | --- | --- | --- | --- | --- | --- | --- | --- | --- | --- | --- |
| 500 (≈ 495 µM) | 2000 | metabolite_notdetected | Unstable | – | CC(=O)O[C@H]1C(=O)[C@@]2(C)[C@H]([C@H](OC(=O)c3ccccc3)[C@]3(O)C[C@H](OC(=O)[C@H](OC(=O)NCCN4CCOCC4)[C@@H](NC(=O)c4ccccc4)c4ccccc4)C(C)=C1C3(C)C)[C@]1(OC(C)=O)CO[C@@H]1C[C@@H]2O | – | > 1000 | > 1000 | > 1000 | > 1000 | – | – | – | – | – | – | – | – | inactive | inactive |
| 100 (≈ 102 µM) | 400 | – | – | – | CC(=O)O[C@H]1C(=O)[C@@]2(C)[C@H]([C@H](OC(=O)c3ccccc3)[C@]3(O)C[C@H](OC(=O)[C@H](OC(=O)CN4CCOCC4)[C@@H](NC(=O)c4ccccc4)c4ccccc4)C(C)=C1C3(C)C)[C@]1(OC(C)=O)CO[C@@H]1C[C@@H]2O | – | 12 | 3.49 | 49.2 | 22.9 | – | – | – | – | – | – | – | – | – | – |
